# According to publication PMC11865470 (Communications Biology, 2025):
# Legend:
# Type in all cases: cell-based
# ASIC3 = biological target: T1, ASIC3 (Rattus norvegicus, UniProt O35240); test: whole-cell patch-clamp, off-target channel, 10 μM compound; conditions: vs 0.1% DMSO
# T1 sequence (O35240 1-533): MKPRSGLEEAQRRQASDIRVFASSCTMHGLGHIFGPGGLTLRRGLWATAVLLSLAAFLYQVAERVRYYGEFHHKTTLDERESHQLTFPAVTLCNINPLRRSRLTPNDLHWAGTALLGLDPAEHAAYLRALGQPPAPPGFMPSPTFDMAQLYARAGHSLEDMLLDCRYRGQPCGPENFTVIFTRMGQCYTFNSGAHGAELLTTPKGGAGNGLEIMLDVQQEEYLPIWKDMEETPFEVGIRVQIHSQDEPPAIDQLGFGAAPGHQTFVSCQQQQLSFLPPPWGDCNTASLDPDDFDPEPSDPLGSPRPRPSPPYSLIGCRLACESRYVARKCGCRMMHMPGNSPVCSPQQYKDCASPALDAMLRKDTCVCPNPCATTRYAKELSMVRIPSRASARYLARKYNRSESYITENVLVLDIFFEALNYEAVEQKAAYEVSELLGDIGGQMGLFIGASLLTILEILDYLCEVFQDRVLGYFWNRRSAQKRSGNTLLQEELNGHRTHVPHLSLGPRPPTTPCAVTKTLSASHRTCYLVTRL
# How it was run: (§1)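 ASIC channels in transfected HEK293T cells, whole-cell. Pipette (mM): 140 CsF, 11 EGTA, 1 CaCl2, 2 TEA-Cl, 4 MgCl2, 10 HEPES, pH 7.3. NaCl-based bath with 20 mM HEPES (pH 7.4) or 20 mM MES (pH 5.5). 0.1% DMSO bath applied before 10 μM test compound. Inhibition ratios compared by unpaired t-test, n = 5.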
# NaV1.5 = NaV1.5 (Homo sapiens, UniProt Q14524); test: whole-cell patch-clamp, off-target channel, 10 μM compound
# How it was run: (§2)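 NaV channels, transiently transfected HEK293T cells, whole-cell, 16–24 h after seeding. Pipette (mM): 140 CsF, 1 EGTA, 10 NaCl, 10 HEPES, pH 7.4. Bath (mM): 140 NaCl, 5 KCl, 2 CaCl2, 1 MgCl2, 10 glucose, 10 HEPES, pH 7.4. Bath with 0.1% DMSO applied before 10 μM test compound. Inhibition ratios compared by unpaired t-test, n = 5.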
# NaV1.7 = NaV1.7 (Homo sapiens, UniProt Q15858); test: as above
# How it was run: as §2
# hERG = hERG (Homo sapiens, UniProt Q12809); test: whole-cell patch-clamp, off-target channel, 10 μM compound
# hERG, sequence (Q12809 whole entry): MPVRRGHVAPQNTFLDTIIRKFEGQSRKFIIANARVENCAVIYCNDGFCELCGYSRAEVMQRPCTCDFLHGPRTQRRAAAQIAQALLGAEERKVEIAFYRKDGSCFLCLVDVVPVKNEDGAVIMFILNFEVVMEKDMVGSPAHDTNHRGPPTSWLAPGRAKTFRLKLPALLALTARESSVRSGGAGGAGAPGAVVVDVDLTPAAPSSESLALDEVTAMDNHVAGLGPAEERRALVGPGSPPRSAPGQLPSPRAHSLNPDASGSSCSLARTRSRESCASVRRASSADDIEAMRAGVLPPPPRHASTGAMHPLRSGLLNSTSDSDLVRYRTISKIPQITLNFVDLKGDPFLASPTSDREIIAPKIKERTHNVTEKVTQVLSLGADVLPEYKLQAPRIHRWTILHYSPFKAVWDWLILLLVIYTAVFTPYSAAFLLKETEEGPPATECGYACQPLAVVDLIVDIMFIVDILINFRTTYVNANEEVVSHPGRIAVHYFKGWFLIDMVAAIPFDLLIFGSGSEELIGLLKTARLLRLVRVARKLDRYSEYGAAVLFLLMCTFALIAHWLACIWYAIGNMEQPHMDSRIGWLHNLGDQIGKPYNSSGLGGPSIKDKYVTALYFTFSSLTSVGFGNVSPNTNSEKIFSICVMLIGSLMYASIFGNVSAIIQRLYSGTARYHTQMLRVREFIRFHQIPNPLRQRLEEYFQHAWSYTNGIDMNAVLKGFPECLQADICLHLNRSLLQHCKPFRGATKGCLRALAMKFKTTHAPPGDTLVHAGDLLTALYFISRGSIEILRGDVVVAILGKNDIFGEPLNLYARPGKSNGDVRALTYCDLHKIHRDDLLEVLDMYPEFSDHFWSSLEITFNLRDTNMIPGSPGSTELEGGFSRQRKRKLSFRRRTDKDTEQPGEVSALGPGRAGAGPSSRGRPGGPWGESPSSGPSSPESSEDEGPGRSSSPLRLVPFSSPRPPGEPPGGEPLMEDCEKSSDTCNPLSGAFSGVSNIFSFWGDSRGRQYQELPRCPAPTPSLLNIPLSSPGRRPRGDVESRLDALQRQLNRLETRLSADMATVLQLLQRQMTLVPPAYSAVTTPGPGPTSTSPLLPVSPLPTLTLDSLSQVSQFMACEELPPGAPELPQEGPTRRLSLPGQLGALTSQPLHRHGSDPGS
# How it was run: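 hERG, transiently transfected HEK293T cells, whole-cell recording 16–24 h after seeding. Bath containing 0.1% DMSO applied first, then 10 μM test compound. Inhibition ratio from DMSO compared with that from compound by unpaired t-test, n = 5.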
# Kir2.1 = Kir2.1 (Homo sapiens, UniProt P63252); test: whole-cell patch-clamp, off-target channel, 10 μM compound; conditions: vs 0.1% DMSO
# Kir2.1, sequence (P63252 whole entry): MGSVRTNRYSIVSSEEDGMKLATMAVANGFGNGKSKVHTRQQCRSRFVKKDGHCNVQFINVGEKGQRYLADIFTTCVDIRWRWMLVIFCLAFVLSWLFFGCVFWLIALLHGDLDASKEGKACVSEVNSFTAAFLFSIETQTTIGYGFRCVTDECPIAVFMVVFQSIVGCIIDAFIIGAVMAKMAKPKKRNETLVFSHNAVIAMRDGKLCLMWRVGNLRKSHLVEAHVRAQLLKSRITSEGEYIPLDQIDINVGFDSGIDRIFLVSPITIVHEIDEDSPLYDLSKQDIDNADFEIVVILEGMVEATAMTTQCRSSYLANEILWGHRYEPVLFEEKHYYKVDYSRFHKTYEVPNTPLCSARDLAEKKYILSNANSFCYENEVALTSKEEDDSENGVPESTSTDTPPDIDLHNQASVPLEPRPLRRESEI
# CaV3.1 = CaV3.1 (Homo sapiens, UniProt O43497); test: whole-cell patch-clamp, off-target channel, 10 μM compound
# CaV3.1, sequence (O43497 whole entry): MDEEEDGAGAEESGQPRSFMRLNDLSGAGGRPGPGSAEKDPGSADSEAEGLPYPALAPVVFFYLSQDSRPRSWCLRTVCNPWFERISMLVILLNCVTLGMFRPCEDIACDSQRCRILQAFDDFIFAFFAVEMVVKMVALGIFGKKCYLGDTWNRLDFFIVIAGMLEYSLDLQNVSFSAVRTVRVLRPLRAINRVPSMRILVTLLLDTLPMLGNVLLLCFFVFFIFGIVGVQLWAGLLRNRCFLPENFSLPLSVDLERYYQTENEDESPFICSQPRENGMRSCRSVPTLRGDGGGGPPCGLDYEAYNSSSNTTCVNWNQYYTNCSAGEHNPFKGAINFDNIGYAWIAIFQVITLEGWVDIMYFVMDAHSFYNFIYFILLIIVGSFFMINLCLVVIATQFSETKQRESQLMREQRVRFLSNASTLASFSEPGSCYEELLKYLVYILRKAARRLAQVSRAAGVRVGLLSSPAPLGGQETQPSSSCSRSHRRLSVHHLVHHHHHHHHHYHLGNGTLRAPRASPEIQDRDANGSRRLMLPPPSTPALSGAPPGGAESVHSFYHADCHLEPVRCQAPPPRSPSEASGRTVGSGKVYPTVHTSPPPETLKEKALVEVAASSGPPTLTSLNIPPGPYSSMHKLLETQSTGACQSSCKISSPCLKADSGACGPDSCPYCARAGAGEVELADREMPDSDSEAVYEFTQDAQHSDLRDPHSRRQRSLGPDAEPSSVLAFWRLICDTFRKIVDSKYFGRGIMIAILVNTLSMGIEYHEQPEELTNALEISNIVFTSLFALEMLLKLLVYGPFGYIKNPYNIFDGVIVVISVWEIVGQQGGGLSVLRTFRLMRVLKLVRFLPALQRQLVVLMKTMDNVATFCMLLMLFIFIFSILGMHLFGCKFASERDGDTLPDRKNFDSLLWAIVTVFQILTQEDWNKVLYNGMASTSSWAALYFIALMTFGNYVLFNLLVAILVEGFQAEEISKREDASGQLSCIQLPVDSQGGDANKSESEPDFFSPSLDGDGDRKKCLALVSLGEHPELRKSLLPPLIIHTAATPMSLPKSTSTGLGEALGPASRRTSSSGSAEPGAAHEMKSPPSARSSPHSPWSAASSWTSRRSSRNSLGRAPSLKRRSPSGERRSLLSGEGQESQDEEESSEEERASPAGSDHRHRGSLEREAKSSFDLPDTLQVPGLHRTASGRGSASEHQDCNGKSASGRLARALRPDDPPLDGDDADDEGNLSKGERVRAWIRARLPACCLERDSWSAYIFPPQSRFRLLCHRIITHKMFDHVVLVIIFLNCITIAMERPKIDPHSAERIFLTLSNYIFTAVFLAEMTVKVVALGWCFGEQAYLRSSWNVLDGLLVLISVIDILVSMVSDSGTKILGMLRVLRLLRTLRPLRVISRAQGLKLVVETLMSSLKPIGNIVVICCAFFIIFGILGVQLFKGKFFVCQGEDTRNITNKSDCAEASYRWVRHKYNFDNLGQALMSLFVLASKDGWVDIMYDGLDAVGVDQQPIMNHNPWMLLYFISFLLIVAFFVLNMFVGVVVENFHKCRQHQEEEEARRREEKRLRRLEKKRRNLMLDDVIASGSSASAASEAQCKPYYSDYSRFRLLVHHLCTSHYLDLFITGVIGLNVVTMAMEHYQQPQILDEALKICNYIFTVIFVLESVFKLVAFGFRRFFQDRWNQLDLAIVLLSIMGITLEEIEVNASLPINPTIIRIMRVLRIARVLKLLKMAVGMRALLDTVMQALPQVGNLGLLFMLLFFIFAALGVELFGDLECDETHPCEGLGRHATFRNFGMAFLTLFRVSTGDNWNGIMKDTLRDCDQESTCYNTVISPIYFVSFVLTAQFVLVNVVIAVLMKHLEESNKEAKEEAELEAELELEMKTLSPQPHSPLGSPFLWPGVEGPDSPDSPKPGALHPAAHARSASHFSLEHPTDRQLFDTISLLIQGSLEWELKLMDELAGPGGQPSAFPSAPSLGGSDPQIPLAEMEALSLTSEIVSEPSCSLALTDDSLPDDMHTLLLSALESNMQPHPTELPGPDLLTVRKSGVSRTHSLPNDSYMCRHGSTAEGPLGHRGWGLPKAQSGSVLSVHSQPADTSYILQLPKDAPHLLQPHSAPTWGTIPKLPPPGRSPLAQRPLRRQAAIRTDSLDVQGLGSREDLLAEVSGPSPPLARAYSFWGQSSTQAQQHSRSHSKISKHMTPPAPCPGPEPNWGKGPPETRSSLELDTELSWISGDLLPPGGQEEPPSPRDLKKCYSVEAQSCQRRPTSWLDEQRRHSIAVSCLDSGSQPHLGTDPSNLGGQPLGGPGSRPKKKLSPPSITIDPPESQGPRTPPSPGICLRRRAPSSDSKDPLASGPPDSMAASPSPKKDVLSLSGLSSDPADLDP
# How it was run: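 CaV channels in transfected HEK293T cells, whole-cell. Pipette (mM): 120 CsMeSO3, 2 Mg-ATP, 11 EGTA, 10 HEPES, pH 7.4. Bath (mM): 138 NaCl, 5.6 KCl, 2.6 CaCl2, 20 TEA-Cl, 5 glucose, 5 HEPES, pH 7.4. 0.1% DMSO bath applied before 10 μM test compound. Inhibition ratios compared by unpaired t-test, n = 5.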
# ASIC1a = ASIC1a (Rattus norvegicus, UniProt P55926); test: whole-cell patch-clamp, off-target channel, 10 μM compound; conditions: vs 0.1% DMSO
# ASIC1a, sequence (P55926 whole entry): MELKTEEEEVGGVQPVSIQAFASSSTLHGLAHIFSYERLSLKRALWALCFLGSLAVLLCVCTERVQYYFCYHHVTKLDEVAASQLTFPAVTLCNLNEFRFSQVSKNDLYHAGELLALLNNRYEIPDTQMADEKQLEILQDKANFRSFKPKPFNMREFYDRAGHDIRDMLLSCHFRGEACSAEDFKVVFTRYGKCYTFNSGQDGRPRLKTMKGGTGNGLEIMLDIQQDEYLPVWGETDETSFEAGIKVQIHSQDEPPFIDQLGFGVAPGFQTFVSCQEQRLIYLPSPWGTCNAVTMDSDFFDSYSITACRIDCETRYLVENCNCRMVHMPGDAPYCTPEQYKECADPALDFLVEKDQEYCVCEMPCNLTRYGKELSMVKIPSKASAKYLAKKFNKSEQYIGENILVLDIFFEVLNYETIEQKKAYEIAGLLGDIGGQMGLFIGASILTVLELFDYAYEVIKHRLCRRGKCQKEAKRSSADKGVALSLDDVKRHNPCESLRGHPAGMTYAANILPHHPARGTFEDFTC
# How it was run: as §1
# [1] = biological target: T2, mouse Otop1 (mOtop1) channels (Mus musculus, UniProt Q80VM9); conditions: 10 μM MFaN; pH 5.5
# T2 sequence (Q80VM9 1-600): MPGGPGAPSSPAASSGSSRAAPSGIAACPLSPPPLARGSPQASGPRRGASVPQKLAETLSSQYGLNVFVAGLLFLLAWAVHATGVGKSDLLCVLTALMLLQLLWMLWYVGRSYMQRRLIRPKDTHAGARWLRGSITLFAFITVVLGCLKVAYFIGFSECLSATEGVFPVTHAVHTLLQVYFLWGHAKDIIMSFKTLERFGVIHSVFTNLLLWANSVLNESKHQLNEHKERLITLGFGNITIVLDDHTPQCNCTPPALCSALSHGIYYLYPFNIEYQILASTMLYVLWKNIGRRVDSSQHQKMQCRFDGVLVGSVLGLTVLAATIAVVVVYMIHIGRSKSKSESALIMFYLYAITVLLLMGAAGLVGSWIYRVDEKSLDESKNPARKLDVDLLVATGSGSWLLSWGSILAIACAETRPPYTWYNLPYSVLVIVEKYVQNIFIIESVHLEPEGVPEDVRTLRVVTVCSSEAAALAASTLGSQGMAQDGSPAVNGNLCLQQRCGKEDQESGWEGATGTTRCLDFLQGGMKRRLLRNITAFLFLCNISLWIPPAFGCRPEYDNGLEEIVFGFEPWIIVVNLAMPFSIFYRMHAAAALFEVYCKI
# mOtop1 E226A = mOtop1 E226A (Mus musculus, UniProt Q80VM9, E226A); test: patch-clamp, mOtop1 mutant; conditions: 10 μM; pH 5.5
# How it was run: (§3)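 Alanine-substituted mOtop1 mutants were co-transfected (2.5 μg channel plus 0.5 μg EGFP plasmid, Lipofectamine 2000) into PAC-knockout HEK293T cells. Whole-cell recording 16–24 h after seeding on PLL coverslips. Pipette (mM): 120 Cs-aspartate, 15 CsCl, 2 Mg-ATP, 5 EGTA, 2.4 CaCl2, 10 HEPES, pH 7.3. Bath (mM): 160 NMDG-Cl, 2 CaCl2, 10 MES, pH 5.5, with 10 μM test compound. Response compared with wild-type mOtop1.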
# mOtop1 T233A = mOtop1 T233A (Mus musculus, UniProt Q80VM9, T233A); test: patch-clamp, mOtop1 mutant; conditions: 10 μM; pH 5.5
# How it was run: as §3
# mOtop1 L243A = mOtop1 L243A (Mus musculus, UniProt Q80VM9, L243A); test: patch-clamp, mOtop1 mutant; conditions: 10 μM; pH 5.5
# How it was run: as §3
# mOtop1 D245A = mOtop1 D245A (Mus musculus, UniProt Q80VM9, D245A); test: patch-clamp, mOtop1 mutant; conditions: 10 μM; pH 5.5
# How it was run: as §3
# mOtop1 R554N = mOtop1 R554N (Mus musculus, UniProt Q80VM9, R554N); test: patch-clamp, mOtop1 mutant; conditions: Fig 5G, H
# mOtop1 R554H = mOtop1 R554H (Mus musculus, UniProt Q80VM9, R554H); test: patch-clamp, mOtop1 mutant; conditions: Fig 5G, H
# mOtop1 R554H, sequence (Q80VM9 whole entry R554H): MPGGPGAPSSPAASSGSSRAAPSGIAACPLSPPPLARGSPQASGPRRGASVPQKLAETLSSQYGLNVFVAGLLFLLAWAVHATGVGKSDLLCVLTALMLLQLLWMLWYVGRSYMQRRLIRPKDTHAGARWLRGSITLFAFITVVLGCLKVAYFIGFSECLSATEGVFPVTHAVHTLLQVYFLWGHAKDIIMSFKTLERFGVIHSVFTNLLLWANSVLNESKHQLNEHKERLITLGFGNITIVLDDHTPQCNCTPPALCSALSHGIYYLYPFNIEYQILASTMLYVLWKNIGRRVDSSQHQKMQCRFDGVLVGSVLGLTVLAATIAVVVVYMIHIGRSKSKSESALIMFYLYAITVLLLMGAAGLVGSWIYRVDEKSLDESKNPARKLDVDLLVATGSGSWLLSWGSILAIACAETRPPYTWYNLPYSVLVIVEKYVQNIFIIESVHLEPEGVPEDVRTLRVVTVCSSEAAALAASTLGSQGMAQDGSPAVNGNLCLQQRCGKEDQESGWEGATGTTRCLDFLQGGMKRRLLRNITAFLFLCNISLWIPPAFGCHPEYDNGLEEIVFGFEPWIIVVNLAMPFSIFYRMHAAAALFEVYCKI
structure (smiles),measurement,setting,value
"Cc1cc(NC(=O)c2ccc(Br)o2)ccc1NC(=O)c1ccco1 [B2FAMP, 5-Bromo-N-[4-(2-furoylamino)-3-methylphenyl]-2-furamide]",sensitivity of channel to compound,ASIC3,completely resistant
"CC(C)c1noc2ncc(C(=O)c3ccccc3O)cc12 [HIMOP, (2-hydroxyphenyl)-(3-propan-2-yl-5-isoxazolo[5,4-b]pyridinyl)methanone]",inhibition ratio,NaV1.5,8.9%
same,inhibition ratio,NaV1.7,11.3%
same,inhibition ratio,hERG,8.5%
same,sensitivity of channel to compound,Kir2.1,completely resistant
same,sensitivity of channel to compound,CaV3.1; vs 0.1% DMSO,completely resistant
same,sensitivity of channel to compound,ASIC1a,completely resistant
same,sensitivity of channel to compound,ASIC3,completely resistant
"Cc1ccc(C(=O)Nc2ccc3ccccc3c2)o1 [MFaN, 5-methyl-N-2-naphthyl-2-furamide]",inhibition ratio,NaV1.5,14.8%
same,sensitivity of channel to compound,NaV1.7; vs 0.1% DMSO,completely resistant
same,inhibition ratio,hERG,13.7%
same,sensitivity of channel to compound,Kir2.1,completely resistant
same,inhibition ratio,CaV3.1,11.7%
same,sensitivity of channel to compound,ASIC1a,completely resistant
same,sensitivity of channel to compound,ASIC3,completely resistant
same,effect on inhibition of mOtop1 by Zn2+,[1],without affecting
same,response of mutant to MFaN compared to wild-type mOtop1,mOtop1 E226A,markedly reduced
same,response of mutant to MFaN compared to wild-type mOtop1,mOtop1 T233A,markedly reduced
same,response of mutant to MFaN compared to wild-type mOtop1,mOtop1 L243A,significantly enhanced
same,response of mutant to MFaN compared to wild-type mOtop1,mOtop1 D245A,significantly enhanced
same,effect of mutation on MFaN's potentiation effect vs WT mOtop1,mOtop1 R554N,eliminated
same,effect of mutation on MFaN's potentiation effect vs WT mOtop1,mOtop1 R554H,reduced
